# From article PMC5905822 (International Journal of Nanomedicine, 2018)
# Columns and labels:
# rat liver microsomes = settings: cited from earlier work
# [1] = Plasma pharmacokinetics in rats after intravenous injection; assay type: in vivo, Sprague Dawley (SD) rats
# Method in brief: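 Male SD rats (220–250 g), fasted overnight and randomized (n=6/group), got 6 mg/kg iv of free or lipid-carrier-formulated ester. An automated collector drew blood at 2–300 min, with saline volume replacement. Plasma was prepared cold and stored at −80°C, then extracted with ice-cold acetonitrile plus internal standard, dried under nitrogen and reconstituted in methanol. LC-MS measured the parent ester and its hydrolysed metabolite.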
# human liver microsomes = settings: cited from earlier work
structure (smiles),measurement,setting,value
"CC1(C)C2CCC1(C)C(OC(=O)C(O)Cc1ccc(O)c(O)c1)C2 (stereo not shown) [DBZ, 1,7,7-trimethylbicyclo[2.2.1]heptan-2-yl 3-[3,4-dihydroxyphenyl]-2-hydroxy-propanoate]",Metabolism by the liver microsomal enzymes,rat liver microsomes,metabolized quickly
same,MRT0–∞ of plasma DBZ,"[1]; analyte DBZ, rats, intravenous, 6 mg/kg",0.149±0.015 H
same,Elimination from the blood circulation after injection,[1]; preliminary pharmacokinetic studies in rats,eliminated quickly
same,Metabolism by the liver microsomal enzymes,human liver microsomes,metabolized quickly
